Measurements taken from ChEMBL document CHEMBL5036319, “Discovery of Novel Benzothiazepinones as Irreversible Covalent Glycogen Synthase Kinase 3β Inhibitors for the Treatment of Acute Promyelocytic Leukemia” (J Med Chem, 2021).
The source made the active and inactive calls. The rule behind the calls is not given here.

Legend:
[1] = Induction in caspase-mediated apoptosis in human NB-4 cells assessed as viable cells at 100 uM incubated for 24 hrs by Annexin V-FITC/propidium iodide staining based flow cytometry analysis (reference value: 96.6%); format: functional; details: read-out: Activity
[2] = Induction in caspase-mediated apoptosis in human NB4-DR1 cells assessed as late apoptotic cells at 25 uM incubated for 24 hrs in presence of Z-VAD-FMK by Annexin V-FITC/propidium iodide staining based flow cytometry analysis (reference value: 2.54%); format: functional
[3] = Induction in caspase-mediated apoptosis in human NB4-DR1 cells assessed as viable cells at 100 uM incubated for 24 hrs in presence of Z-VAD-FMK by Annexin V-FITC/propidium iodide staining based flow cytometry analysis (reference value: 96.4%); format: functional; details: read-out: Activity
[4] = Tmax in ICR mouse at 15 mg/kg, ip administered as single dose measured upto 8 hrs by LC-MS/MS analysis; format: ADME, organism-based; details: in vivo
Summary of the method: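 Male ICR mice (30 g) received a single 15 mg/kg i.p. bolus in corn oil. Orbital blood went into K3EDTA tubes at 0.08–8 h, three animals per time point (composite profile). Plasma was protein-precipitated with acetonitrile and analysed by LC–MS/MS; non-compartmental analysis.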

[5] = Cytotoxicity against HUVEC assessed as cell viability at 100 uM incubated for 24 hrs by CCK-8 assay relative to control; format: cell-based; details: human, read-out: Activity
Summary of the method: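 HUVEC and LO2 normal cells were cultured in RPMI-1640 or DMEM with 10% FBS at 37 °C, 5% CO2, and seeded at 3 × 10^4 cells/well. They were exposed for 24 h to graded concentrations. CCK-8 incubation was 3 h at 37 °C, with A450 read and viability expressed versus untreated control. Three independent experiments, mean ± SEM.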

[6] = Induction in caspase-mediated apoptosis in human NB-4 cells assessed as early apoptotic cells at 12.5 uM incubated for 24 hrs in presence of Z-VAD-FMK by Annexin V-FITC/propidium iodide staining based flow cytometry analysis (reference value: 1.84%); format: functional
[7] = Induction in caspase-mediated apoptosis in human NB4-DR1 cells assessed as late apoptotic cells at 50 uM incubated for 24 hrs by Annexin V-FITC/propidium iodide staining based flow cytometry analysis (reference value: 1.47%); format: functional
[8] = Induction in caspase-mediated apoptosis in human NB4-DR1 cells assessed as necrotic cells at 100 uM incubated for 24 hrs by Annexin V-FITC/propidium iodide staining based flow cytometry analysis (reference value: 0.19%); format: functional
Raji = experiment: Cytotoxicity against human Raji cells assessed as reduction in cell viability measured after 24 hrs by CCK-8 assay; format: functional, cell-based
Summary of the method: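 Cells were grown in RPMI-1640 or high-glucose DMEM with 10% FBS at 37 °C, 5% CO2, and seeded at 3 × 10^4 cells/well. Exposure was 24 h across serial concentrations (0−1000 μM in the screen). […] Three independent experiments, mean ± SEM.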

[9] = molecular target: Glycogen synthase kinase-3 beta (Homo sapiens, UniProt P49841); experiment: Binding affinity to recombinant human GSK-3beta assessed as covalent bond formation between compound and enzyme by measuring mass changes by […] analysis
Summary of the method: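 Human recombinant GSK-3β (10 μM stock in 50 mM HEPES, 1 mM EDTA, 2 mM EGTA, 15 mM Mg(OAc)2) was incubated with compound in DMSO (1.6 μL of 500 μM into 14.4 μL) at 30 °C with shaking for 30 min. Intact protein was run on C4 LC over a 5–100% acetonitrile/0.1% formic acid gradient into positive-ion Q-TOF MS, and mass shift was read.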

[10] = Induction in caspase-mediated apoptosis in human NB4-DR1 cells assessed as necrotic cells at 12.5 uM incubated for 24 hrs by Annexin V-FITC/propidium iodide staining based flow cytometry analysis (reference value: 0.19%); format: functional
[11] = Induction in caspase-mediated apoptosis in human NB4-DR1 cells assessed as early apoptotic cells at 12.5 uM incubated for 24 hrs by Annexin V-FITC/propidium iodide staining based flow cytometry analysis (reference value: 1.43%); format: functional
[12] = Induction in caspase-mediated apoptosis in human NB4-DR1 cells assessed as early apoptosis cells at 12.5 uM incubated for 24 hrs in presence of Z-VAD-FMK by Annexin V-FITC/propidium iodide staining based flow cytometry analysis (reference value: 0.875%); format: functional
[13] = Induction in caspase-mediated apoptosis in human NB4-DR1 cells assessed as late apoptotic cells at 50 uM incubated for 24 hrs in presence of Z-VAD-FMK by Annexin V-FITC/propidium iodide staining based flow cytometry analysis (reference value: 2.54%); format: functional
[14] = Induction in caspase-mediated apoptosis in human NB4-DR1 cells assessed as necrotic cells at 25 uM incubated for 24 hrs in presence of Z-VAD-FMK by Annexin V-FITC/propidium iodide staining based flow cytometry analysis (reference value: 0.223%); format: functional
[15] = Induction in caspase-mediated apoptosis in human NB-4 cells assessed as early apoptotic cells at 25 uM incubated for 24 hrs by Annexin V-FITC/propidium iodide staining based flow cytometry analysis (reference value: 2.02%); format: functional
[16] = Induction in caspase-mediated apoptosis in human NB-4 cells assessed as early apoptotic cells at 12.5 uM incubated for 24 hrs by Annexin V-FITC/propidium iodide staining based flow cytometry analysis (reference value: 2.02%); format: functional
[17] = Induction in caspase-mediated apoptosis in human NB-4 cells assessed as viable cells at 25 uM incubated for 24 hrs in presence of Z-VAD-FMK by Annexin V-FITC/propidium iodide staining based flow cytometry analysis (reference value: 96.8%); format: functional; details: read-out: Activity
[18] = Toxicity in BALB/c mouse xenografted with human NB-4 cells assessed as body weight loss at 15 mg/kg/day, ip administered for 2 weeks; format: organism-based; details: in vivo, 336 h
Summary of the method: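 Female Balb/c nude mice (4 weeks old) injected subcutaneously in the right flank with 2 × 10^6 NB4 cells. At about 0.5 cm tumour diameter, mice were randomised (n = 5). Dosing was 15 mg/kg/d i.p. in corn oil, or corn-oil vehicle, daily for 2 weeks, with body weight recorded throughout; mean ± SEM.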

[19] = AUClast in ICR mouse at 15 mg/kg, ip administered as single dose measured upto 8 hrs by LC-MS/MS analysis; format: ADME, organism-based; design: route intraperitoneal, dose 15 mg/kg, time <=8; details: in vivo
Summary of the method: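 Male ICR mice (30 g) given a single i.p. bolus of 15 mg/kg in corn oil. Blood taken by orbital collection into K3EDTA tubes at 0.08, 0.17, 0.5, 1, 2, 4 and 8 h, three animals per time point, giving a composite profile. Plasma proteins were precipitated with acetonitrile and analysed by LC-MS/MS. Parameters were derived by non-compartmental analysis.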

[20] = Induction in caspase-mediated apoptosis in human NB-4 cells assessed as early apoptotic cells at 50 uM incubated for 24 hrs by Annexin V-FITC/propidium iodide staining based flow cytometry analysis (reference value: 2.02%); format: functional
[21] = Induction in caspase-mediated apoptosis in human NB-4 cells assessed as necrotic cells at 12.5 uM incubated for 24 hrs in presence of Z-VAD-FMK by Annexin V-FITC/propidium iodide staining based flow cytometry analysis (reference value: 0.167%); format: functional

Sequence of Glycogen synthase kinase-3 beta (P49841 whole entry, looked up): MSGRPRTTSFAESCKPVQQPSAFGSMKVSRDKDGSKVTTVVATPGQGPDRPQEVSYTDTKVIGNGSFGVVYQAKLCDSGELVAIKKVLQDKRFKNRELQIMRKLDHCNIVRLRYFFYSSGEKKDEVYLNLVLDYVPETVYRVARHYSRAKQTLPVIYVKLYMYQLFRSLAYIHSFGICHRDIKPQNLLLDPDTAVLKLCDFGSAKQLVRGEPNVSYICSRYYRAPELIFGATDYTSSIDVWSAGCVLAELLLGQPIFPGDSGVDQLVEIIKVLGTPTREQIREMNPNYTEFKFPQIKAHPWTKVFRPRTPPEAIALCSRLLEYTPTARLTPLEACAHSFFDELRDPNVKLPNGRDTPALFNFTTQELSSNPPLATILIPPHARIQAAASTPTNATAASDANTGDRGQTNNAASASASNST

C=CC(=O)N1C(=O)CC(c2ccc(F)cc2)Sc2ccccc21 (configuration not stated)
viability at 100 µM [1]: 5.94% | Activity [2]: 5.45% | viability at 100 µM [3]: 82.2% | Tmax [4]: 1 h | viability at 24 h, 100 µM [5]: > 70% | Activity [6]: 4.58% | Activity [7]: 16.1% | Activity [8]: 6.32% | IC50 (Raji): 28.4 µM | Activity [9]: Active | Activity [10]: 0.508% | Activity [11]: 1.77% | Activity [12]: 0.773% | Activity [13]: 7.04% | Activity [14]: 0.485% | Activity [15]: 6.44% | Activity [16]: 8.87% | viability at 25 µM [17]: 80% | Activity [18]: Toxic | AUC(0-t) at 8 h [19]: 3.5 µg·h/mL | Activity [20]: 7.23% | Activity [21]: 1.59%
